Tested on: MS2 coat protein
Assay: apparent Kd, MS2 coat protein; higher = weaker binding; RNA-MaP array; theophylline 2 mM where present
Procedure, shortened: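 Green signal from SNAP-549-labelled MS2 coat protein was normalised to red-channel RNA signal and to the median Fmax of control clusters. The protein was titrated from 0.7 or 1.5 nM, doubling to 3 µM, without and then with constant ligand, over designs transcribed by stalled E. coli RNA polymerase on Illumina sequencing-chip clusters, in 100 mM Tris-HCl pH 7.5, 80 mM KCl, 4 mM MgCl2, BSA, DTT, yeast tRNA and Tween-20. The apparent Kd is the median of filtered per-cluster binding-curve fits.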

[1] = designed as: ON switch for theophylline, no ligand
[2] = ligand present: theophylline, designed as: ON switch for theophylline
[3] = designed as: OFF switch for theophylline, no ligand
[4] = ligand present: theophylline, designed as: OFF switch for theophylline

Sequence | apparent Kd [1] | apparent Kd [2] | apparent Kd [3] | apparent Kd [4]
AAACAUGAGGAUCACCCAUGUUCAAUAGAUACCAGUGAUACGGUGCACCCUUGGCAGCUGUUGCUGAGUGAUGGUUCCCUCGGUA | 29 nM | 37.3 nM |  | 
GUAAAUGUGACGGAUACCAGCGUGUUGUAGAACAUGAGGAUCACCCAUGUAGUGAUCAUGCGCCCUUGGCAGCUGGUAUGUUUGU | 474 nM | 841 nM |  | 
GAUACCAUGAUCCUCCUGGUAUCGGCUGAUACCAGCCAGCUGACUGGCCCUUGGCAGCAGCAUACAUGAGGAUCACCCAUGUUAA | 88.3 nM | 267 nM |  | 
ACCUACACGGAAACGUGUAGAAGUAAUGAUACCAGCAUGGAAACAUGCCCUUGGCAGCGUUACAUGAGGAUCACCCAUGUAUGUU |  |  | 14.8 nM | 32.4 nM
AGACAUGAGGAUCACCCAUGUAGUAUGGAUACCAGAUCCAGAUUUAUCCCUUGGCAGCUGUGGUACAGCGUUGGAUCGCUCCUAG |  |  | 26.5 nM | 
UGGGCAUACAUGAGGAUCACCCAUGUAGAUACCAGCACUAGCCUGUGCCCUUGGCAGCUAACCGGGUCGAGAACUUAGUGCUCCU |  |  | 11.8 nM | 52.7 nM
AGUCUAUGGAGAGAUACCAGUGAGAGCCAUAGACAUGAGGAUCACCCAUGUGACAUGGAUCACCCUUGGCAGCUCAACGAGCUCU | 126 nM | 20.2 nM |  | 
GAACAUGAGGAUCACCCAUGUAAAACAGAUACCAGUGAUAUAAUACACCCUUGGCAGCUGAAGCUGAAUAAUAAUUCCCUCAAGC | 14.8 nM | 16.4 nM |  | 
AAUUGGGUUGGUGAGGUGGUUGGAGGCGAUACCAGCGUGGAAACACGCCCUUGGCAGCGCCAGGACAUGAGGAUCACCCAUGUUC |  |  | 22.7 nM | 35.2 nM
UAUAUAAUAACAGAUACCAGCGUGUUAUAAAACAUGAGGAUCACCCAUGUAGUGAUCAAGCGCCCUUGGCAGCUGGUAUUAUAUA | 72.2 nM | 146 nM |  | 
ACAUGAGGAUCACCCAUGUUCCUCAUUGAUACCAGUGAAAGAAGACGCCCUUGGCAGCGAGAAGAAGAAGAAGAAGUUUUUUUUU |  |  | 606 nM | 1340 nM
UCUUUCUAUGUAGAUACCAGCAUGUUAUAUUUCUAAUGACAUGAGGAUCACCCAUGUAAAUGCCCUUGGCAGCUGCGUUUUCUUU | 16.9 nM | 13.2 nM |  | 
AUAACAUGAGGAUCACCCAUGUAGAGUGAUACCAGACUAUGUAAUGUCCCUUGGCAGCACAAGUAAAGUUAUAAAUAAUGAUAGA | 157 nM | 27.2 nM |  | 
GAUGAAGUAACUGAUACCAGUGUACUGACAUGAGGAUCACCCAUGUUGGGUUUUGUUGUACACCCUUGGCAGCAGAAUCUUUAUC |  |  | 52.3 nM | 84.9 nM
CCGCCCACGAAUGAUACCAGCUAAAAUCAUGUACCAGACACAUGAGGAUCACCCAUGUAAAGCCCUUGGCAGCGUACGCCACCCG |  |  | 23.5 nM | 26.4 nM
AAUAUAAGUGUAAUUUUAUGUAUCUCUGAUACCAGACCCUCAUGUGUCCCUUGGCAGCAGUAACAUGAGGAUCACCCAUGUAAAA | 65.4 nM | 310 nM |  | 
CGAAUACUGAGUGAUACCAGUGAAAGAUAACUGUAUACACAUGAGGAUCACCCAUGUACACACCCUUGGCAGCACACUAGAUCGA | 33.3 nM | 17.4 nM |  | 
ACGCUGAUUGAUUACAAUCAGCGAAAAGAUACCAGUGGGUAAUCCCACCCUUGGCAGCUUAAACAUGAGGAUCACCCAUGUGGUA | 74.5 nM | 123 nM |  | 
CAUACUUUAGUAUGUUAUGUGGACAGUGAUACCAGAUACGAAAGUAUCCCUUGGCAGCACAACAUGAGGAUCACCCAUGUAAUUU | 26.1 nM | 15.6 nM |  | 
GCGAUACGUACUGAUACCAGAGACAUGAGGAUCACCCAUGUCCCAUGAUCAUACCUCAGACUCCCUUGGCAGCAGGAUAAGUGAG |  |  | 11.2 nM | 18.3 nM
AUGUCGUUGAAUAUAGCGGCUUGGAGUGAUACCAGUAUGAUCCAAUACCCUUGGCAGCAUAACAUGAGGAUCACCCAUGUUCCAG | 21.3 nM | 31.6 nM |  | 
GAGCUGAUGUAGAAAUUUUAUUUAUGAGAUACCAGUACAGAAAUGUACCCUUGGCAGCUCAAUUUUACAUGAGGAUCACCCAUGU |  |  | 12.1 nM | 13.4 nM
UGACAUUGCUCAGAUACCAGACGUGAGGAUCACCCACGUGCCAACAUGAGGAUCACCCAUGUCCCUUGGCAGCUGAGCAAUGUCU |  |  | 15.7 nM | 183 nM
UGCAUCAUAAUCAUGUUGGUGCUAGGUGAUACCAGCAUCGAAAGAUGCCCUUGGCAGCACCAACAUGAGGAUCACCCAUGUAAUA | 114 nM | 337 nM |  | 
